Data set [1] in a line: AUC in Beagle dog at 10 mg/kg, iv administered as infusion. Also noted: dose 10 mg/kg, route intravenous. Conditions: plasma. The class given is ADME, organism-based, Canis lupus familiaris. The method in brief: (§1)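 Single iv dose (3 mg/kg bolus, or 10 mg/kg infusion, per line). Rats in groups of three, bolus via cannulated jugular vein. Male beagle dogs (n = 3), iv as 15 min infusion, sampled 0 to 24 h. Serial whole-blood samples taken at time intervals. Plasma levels measured by LC-MS/MS. Parameters estimated by non-compartmental analysis.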

The nature of data set [2]: AUC in Wistar Han rat at 10 mg/kg, iv administered as infusion. In kind it is ADME, organism-based. On the set-up: dose 10 mg/kg, route intravenous. The conditions noted are these: plasma. The method in brief: as §1
Data set [3] is described as follows: Half life in Beagle dog at 10 mg/kg, iv administered as infusion and po. In kind it is ADME, organism-based, Canis lupus familiaris. On the set-up: dose 10 mg/kg, route oral. The conditions noted are these: in vivo.
The subject of data set [4] is Canis familiaris. Description: Volume of distribution in Beagle dog at 10 mg/kg, iv administered as infusion and po. In kind it is ADME, organism-based, Canis lupus familiaris. On the set-up: dose 10 mg/kg, route oral. The conditions noted are these: in vivo. A digest of the protocol: as §1
In data set [5] the test system is Rattus norvegicus. Briefly: Volume of distribution in Wistar Han rat at 10 mg/kg, iv administered as infusion and po. In kind it is ADME, organism-based. Also noted: dose 10 mg/kg, route oral. Conditions: in vivo. A digest of the protocol: as §1
Data set [6] is described as follows: Intrinsic clearance in human hepatocytes measured per 10^6 cells. The class given is ADME, cell-based, Hepatocyte. The conditions noted are these: read-out: CLH.
The nature of data set [7]: Intrinsic clearance in Beagle dog hepatocytes measured per 10^6 cells. The class given is ADME, cell-based, Canis lupus familiaris, Hepatocyte. The conditions noted are these: read-out: CLH.
Data set [8] is described as follows: Intrinsic clearance in Wistar Han rat hepatocytes measured per 10^6 cells. In kind it is ADME, cell-based, Hepatocyte. Conditions: read-out: CLH.
Data set [9] can be described thus: Dissociation constant, pKa of the compound by pH metric assay. In kind it is physicochemical. A digest of the protocol:
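pH-metric titration on an automated titrator, run in triplicate. Accuracy about 0.02 log units.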

Data set [10] can be described thus: Octanol-phosphate buffer partition coefficient, log D of the compound at pH 7.4 by shake flask method. The class given is physicochemical. A digest of the protocol: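 Shake-flask partition between n-octanol and 10 mM phosphate buffer at pH 7.4. Shaken 1 h at 1200 rpm to reach equilibrium. Phases analysed by LC/UV, with MS for mass confirmation.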
The nature of data set [11]: Inhibition of Escherichia coli DNA topoisomerase 4 subunit ParC/DNA topoisomerase 4 subunit ParE ATPase activity after 24 hrs by malachite green staining-based colorimetric assay.
Data set [12] in a line: Fraction unbound in human plasma at 10 uM by equilibrium dialysis method. The class given is ADME, cell-free. A digest of the protocol:
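Equilibrium dialysis. Compound at 10 μM in the plasma (donor) chamber against phosphate buffer, rotated at 37 °C for 16 h. Drug in the plasma and buffer samples quantified by LC-MS/MS after methanol protein precipitation with internal standard. Standard curve 10 nM to 10 μM.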
(In equilibrium dialysis only unbound substance equilibrates across the membrane.)

Data set [13] relates to Escherichia coli. Briefly: Antibacterial activity against Escherichia coli W3110 after 18 to 24 hrs by CLSI broth microdilution method. The class given is functional. A general note: In broth dilution the organism is exposed to a series of concentrations in liquid medium.
The test system of data set [14] is Pseudomonas aeruginosa. Briefly: Antibacterial activity against Pseudomonas aeruginosa PAO1 after 18 to 24 hrs by CLSI broth microdilution method. The class given is functional.
Data set [15] deals with Streptococcus pneumoniae. Description: Antibacterial activity against penicillin-susceptible Streptococcus pneumoniae D39 after 18 to 24 hrs by CLSI broth microdilution method. In kind it is functional.
Data set [16] relates to Staphylococcus aureus. Briefly: Antibacterial activity against methicillin-susceptible Staphylococcus aureus after 18 to 24 hrs by CLSI broth microdilution method. In kind it is functional.
The test system of data set [17] is Staphylococcus aureus. Briefly: Antibacterial activity against linezolid-resistant Staphylococcus aureus ARC 3583 after 18 to 24 hrs by CLSI broth microdilution method. In kind it is functional. The method in brief:
(§2)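 CLSI broth microdilution in Mueller Hinton Broth 2. Inocula prepared from blood agar plates grown at 35 °C for 18–24 h. Compound in DMSO, 2% DMSO final, 11 doubling dilutions from 64 to 0.06 μg/mL. Plates read at 620 nm.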

Data set [18] relates to Staphylococcus aureus. Briefly: Antibacterial activity against vancomycin-resistant Staphylococcus aureus ARC 3186 after 18 to 24 hrs by CLSI broth microdilution method. In kind it is functional. A digest of the protocol:
as §2

For data set [19], the target named is T1, Voltage-gated inwardly rectifying potassium channel KCNH2 (Homo sapiens, UniProt Q12809). Briefly: Displacement of [3H]-astemizole from human ERG expressed in HEK293 cells after 60 mins by liquid scintillation counter. The class given is cell-based. A general note: In a radioligand displacement assay an active substance lowers the binding of a labelled ligand.

For data set [20], the target named is T1, Voltage-gated inwardly rectifying potassium channel KCNH2. Briefly: Inhibition of human ERG by Ionworks assay.
Data set [21] is described as follows: AUC in Beagle dog at 3 mg/kg, iv administered as bolus dose. In kind it is ADME, organism-based, Canis lupus familiaris. Also noted: dose 3 mg/kg, route intravenous. Conditions: plasma.
Data set [22] is described as follows: AUC in Wistar Han rat at 3 mg/kg, iv administered as bolus dose. The conditions noted are these: plasma. On the set-up: dose 3 mg/kg, route intravenous. The class given is ADME, organism-based. The method in brief:
as §1

Data set [23] can be described thus: Volume of distribution in Beagle dog at 3 mg/kg, iv administered as bolus dose and 10 mg/kg, po. The class given is ADME, organism-based, Canis lupus familiaris. The conditions noted are these: in vivo.
Data set [24] in a line: Volume of distribution in Wistar Han rat at 3 mg/kg, iv administered as bolus dose and 10 mg/kg, po. In kind it is ADME, organism-based. Conditions: in vivo. The method in brief: as §1
A short description of data set [25]: Clearance in Beagle dog at 3 mg/kg, iv administered as bolus dose and 10 mg/kg, po. The class given is ADME, organism-based, Canis lupus familiaris. Conditions: in vivo.
Data set [26] in a line: Clearance in Wistar Han rat at 3 mg/kg, iv administered as bolus dose and 10 mg/kg, po. Conditions: in vivo. The class given is ADME, organism-based. The method in brief: as §1
Data set [27] deals with Mus musculus. Briefly: AUC (infinity) in CD1 mouse infected with methicillin-resistant Staphylococcus aureus ARC 1692 at 80 mg/kg/day, ip. The conditions noted are these: in vivo. On the set-up: dose 80 mg/kg/day, time infinity, route intraperitoneal. In kind it is ADME, organism-based, Plasma.
The test system of data set [28] is Mus musculus. Briefly: AUC (infinity) in CD1 mouse infected with methicillin-resistant Staphylococcus aureus ARC 1692 at 40 mg/kg/day, ip. In kind it is ADME, organism-based, Plasma. Also noted: dose 40 mg/kg/day, time infinity, route intraperitoneal. Conditions: in vivo.
Data set [29] deals with Staphylococcus aureus. Description: Antibacterial activity against methicillin-resistant Staphylococcus aureus ARC 1692 in ABT-treated CD1 mouse neutropenic thigh infection model assessed as reduction in log10 CFU per gram of thigh at 80 mg/kg/day, ip qd starting 2 hrs post-infection measured after 24 hrs. In kind it is functional. The conditions noted are these: route intraperitoneal.

For data set [30], the system named is Staphylococcus aureus. Briefly: Antibacterial activity against methicillin-resistant Staphylococcus aureus ARC 1692 in ABT-treated CD1 mouse neutropenic thigh infection model assessed as reduction in log10 CFU per gram of thigh at 40 mg/kg/day, ip qd starting 2 hrs post-infection measured after 24 hrs. The class given is functional. The conditions noted are these: route intraperitoneal.

The test system of data set [31] is Staphylococcus aureus. Briefly: Antibacterial activity against hospital acquired methicillin-resistant Staphylococcus aureus ARC 1692 after 18 to 24 hrs by CLSI broth microdilution method. In kind it is functional. A digest of the protocol:
as §2

Data set [32] concerns Staphylococcus aureus. Description: Antibacterial activity against community acquired methicillin-resistant Staphylococcus aureus ARC 3189 after 18 to 24 hrs by CLSI broth microdilution method. In kind it is functional. A digest of the protocol: as §2

As a reminder, the half-life is how long it takes for the measured level to halve. By pKa is commonly meant the negative logarithm of the acid dissociation constant. By logD is commonly meant the decadic logarithm of the distribution of all forms, ionised or not, between an organic phase and buffer at a given pH. A word on the IC50: it is the concentration at which inhibition is half-maximal. As usually defined, the fraction unbound is free concentration divided by total concentration. As a reminder, the MIC is the least concentration at which growth counts as inhibited. Higher therefore signals a need for much substance.

In brackets after ≈: the same amount, converted by molar mass. Bounds are passed on as bounds.

T1 sequence (Q12809 whole entry): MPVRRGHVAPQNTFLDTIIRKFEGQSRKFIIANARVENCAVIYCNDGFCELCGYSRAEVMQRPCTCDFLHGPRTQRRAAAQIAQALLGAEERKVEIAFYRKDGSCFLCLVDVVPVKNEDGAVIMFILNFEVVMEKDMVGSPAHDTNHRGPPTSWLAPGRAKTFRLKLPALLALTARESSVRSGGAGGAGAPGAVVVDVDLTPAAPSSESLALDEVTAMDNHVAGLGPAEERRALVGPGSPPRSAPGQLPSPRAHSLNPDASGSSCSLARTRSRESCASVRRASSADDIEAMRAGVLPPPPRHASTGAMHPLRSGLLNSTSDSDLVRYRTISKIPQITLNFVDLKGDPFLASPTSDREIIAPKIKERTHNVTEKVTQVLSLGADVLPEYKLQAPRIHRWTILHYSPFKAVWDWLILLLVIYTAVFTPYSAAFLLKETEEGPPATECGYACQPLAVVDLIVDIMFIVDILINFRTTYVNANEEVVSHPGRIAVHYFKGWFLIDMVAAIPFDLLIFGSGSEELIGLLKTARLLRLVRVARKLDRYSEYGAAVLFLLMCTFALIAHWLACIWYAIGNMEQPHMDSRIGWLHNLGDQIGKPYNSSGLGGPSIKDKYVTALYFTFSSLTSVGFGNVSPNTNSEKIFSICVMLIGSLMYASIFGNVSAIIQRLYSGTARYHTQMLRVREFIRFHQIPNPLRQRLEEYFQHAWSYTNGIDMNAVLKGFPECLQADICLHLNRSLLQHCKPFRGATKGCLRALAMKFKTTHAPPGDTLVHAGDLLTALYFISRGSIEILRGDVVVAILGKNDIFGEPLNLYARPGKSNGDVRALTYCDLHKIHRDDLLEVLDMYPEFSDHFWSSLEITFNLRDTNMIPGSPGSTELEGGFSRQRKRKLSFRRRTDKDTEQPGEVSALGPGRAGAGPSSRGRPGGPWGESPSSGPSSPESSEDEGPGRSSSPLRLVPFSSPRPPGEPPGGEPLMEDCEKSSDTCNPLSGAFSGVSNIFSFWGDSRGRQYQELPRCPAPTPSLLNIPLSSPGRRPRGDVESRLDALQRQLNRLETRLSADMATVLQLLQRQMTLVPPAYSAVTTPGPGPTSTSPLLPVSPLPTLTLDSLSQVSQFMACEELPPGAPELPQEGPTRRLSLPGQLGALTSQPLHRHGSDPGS

Regarding `N#Cc1ccc2ccc(=O)n(CCN3CC[C@@H](NCc4ccc5c(n4)NC(=O)CO5)[C@@H](F)C3)c2c1`, the AUC in data set [1] amounted to 25000 ng·h/mL; in [2] it was 2500 ng·h/mL. The compound also showed a half-life in data set [3] of 324 min. The Vd turned out to be 1.7 L/kg in [4] and 3 L/kg in data set [5]. The values for the hepatocyte CLint in [6], in data set [7] and in data set [8] were 2 µL/min/1e6 cells, 8.6 µL/min/1e6 cells and 14 µL/min/1e6 cells, respectively. In data set [9], this compound came in with a pKa of 7.28. This compound came in with a logD in data set [10] of 0.66. Also, the IC50 in data set [11] was 11 nM. Moreover, in data set [12], the fraction unbound at 10 µM worked out at 0.2. The MIC was found to be 1 µg/mL (≈ 2.1 µM) in data set [13], 8 µg/mL (≈ 16.8 µM) in [14], 0.25 µg/mL (≈ 0.525 µM) in data set [15] and 0.06 µg/mL (≈ 0.126 µM) in data set [16].
As for `CC(=O)NC[C@H]1CN(c2ccc(N3CCOCC3)c(F)c2)C(=O)O1` [LINEZOLID], the values for the MIC in data set [17] and in data set [18] were 16 µg/mL (≈ 47.4 µM) and 1 µg/mL (≈ 2.96 µM), respectively.
In the case of `N#Cc1ccc2ccc(=O)n(CCN3CC[C@@H](NCc4cc5c(cn4)OCCO5)[C@@H](F)C3)c2c1`, the results for the IC50 in data set [19], in data set [20] and in data set [11] were > 200 µM, 199 µM and 60 nM, respectively. In addition, the logD in data set [10] was found to be 0.97. Also, the fraction unbound at 10 µM in [12] came to 0.2. The MIC is 4 µg/mL (≈ 8.63 µM) in data set [13], > 8 µg/mL in [14], 0.13 µg/mL (≈ 0.28 µM) in [15] and 0.13 µg/mL (≈ 0.28 µM) in data set [16].
On to `COc1ccc2ncc(=O)n(CCN3CCC(NCc4ccc5c(n4)NC(=O)CO5)CC3)c2c1`, for which the AUC in data set [21] was 6800 ng·h/mL; in [22], 190 ng·h/mL. Also, the Vd in data set [23] amounted to 2 L/kg; in [24], 23 L/kg. Further, the results for the clearance in data set [25] and in data set [26] were 8.5 mL/min/kg and 252 mL/min/kg, respectively. Moreover, the hepatocyte CLint in data set [7] is < 1 µL/min/1e6 cells; in [8] it was 26 µL/min/1e6 cells. The same compound showed a pKa in [9] of 8.42. The logD in data set [10] was 0.6. This compound also gave an IC50 in data set [11] of 2.2 nM. Also, the fraction unbound at 10 µM in data set [12] came to 0.26. Also, the MIC was determined as 0.13 µg/mL (≈ 0.28 µM) in [13], 1 µg/mL (≈ 2.15 µM) in [14], 0.08 µg/mL (≈ 0.172 µM) in data set [15] and 0.03 µg/mL (≈ 0.0646 µM) in [16].
For the compound `N#Cc1ccc2ccc(=O)n(CCN3CC[C@H](NCc4cc5c(cn4)OCCO5)[C@@H](F)C3)c2c1` (single isomer, unassigned; enantiomer B), the values for the IC50 in [19], in data set [20] and in data set [11] were 57 µM, 122 µM and 16 nM, respectively. The compound further yielded a pKa in [9] of 6.66. The same compound returned a logD in data set [10] of 1.53. Further, in data set [12], the fraction unbound at 10 µM stood at 0.09. Moreover, the MIC in data set [13] is 8 µg/mL (≈ 17.3 µM); in [14], > 8 µg/mL; in data set [15] it was 0.25 µg/mL (≈ 0.539 µM); in data set [16], 0.13 µg/mL (≈ 0.28 µM).
`C[C@H]1COc2c(N3CCN(C)CC3)c(F)cc3c(=O)c(C(=O)O)cn1c23.C[C@H]1COc2c(N3CCN(C)CC3)c(F)cc3c(=O)c(C(=O)O)cn1c23.O` [LEVOFLOXACIN]: the figures for the AUC in data set [27] and in data set [28] were 11 µg/h/mL and 4 µg/h/mL, respectively. Further, the log10cfu in [29] turned out to be 1.4; in data set [30], 0.3. Moreover, the minimal inhibitory concentration (MIC) in data set [17] is > 16 µg/mL; in data set [18], 16 µg/mL; in [31] it was 0.125 µg/mL; in data set [32], 8 µg/mL.

Values taken from ChEMBL document CHEMBL2163267, “Novel N-linked aminopiperidine inhibitors of bacterial topoisomerase type II with reduced pK(a): antibacterial agents with an improved safety profile” (J Med Chem, 2012).
